# Experimental data: ChEMBL document CHEMBL3045304, “Sesquiterpene lactones with potential use as natural herbicide models. 2. guaianolides” (2000)
# Calls of active or inactive are those of the source. The rule behind the calls is not given here.
# Columns and labels:
# Lactuca sativa [1] = test: Inhibition of germination of Lactuca sativa cv. Roman (lettuce) at 0.1 mM or 1 mM after 5 days relative to untreated control; assay type: functional
# Outline: (§1)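 Lettuce and tomato seeds, 25 per dish on filter paper, received 5 mL test solution. Incubation was 5 days in the dark at 25 °C, with four replicates per concentration. Solutions were made at 10^-3 or 10^-4 M in 10 mM MES, diluted serially, and adjusted to pH 6.0. Parallel controls were run. Results are % difference from control.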
# Allium cepa [2] = test: Inhibition of root length of Allium cepa cv. Valenciana (onion) at 0.1 mM or 1 mM after 5 days relative to untreated control; assay type: functional
# Lepidium sativum [3] = test: Stimulation of hypocotyl length of Lepidium sativum at 0.1 mM or 1 mM after 5 days relative to untreated control; assay type: functional
# Allium cepa [4] = test: Stimulation of hypocotyl length of Allium cepa cv. Valenciana (onion) at 0.1 mM or 1 mM after 5 days relative to untreated control; assay type: functional
# Lactuca sativa [5] = test: Stimulation of germination of Lactuca sativa cv. Roman (lettuce) at 0.1 mM or 1 mM after 5 days relative to untreated control; assay type: functional; outline: as §1
# Allium cepa [6] = test: Stimulation of root length of Allium cepa cv. Valenciana (onion) at 0.1 mM or 1 mM after 5 days relative to untreated control; assay type: functional
# Allium cepa [7] = test: Inhibition of hypocotyl length of Allium cepa cv. Valenciana (onion) at 0.1 mM or 1 mM after 5 days relative to untreated control; assay type: functional
# Triticum aestivum [8] = test: Stimulation of root length of Triticum aestivum cv. Cortex (wheat) at 0.1 mM or 1 mM after 5 days relative to untreated control; assay type: functional
# Outline: (§2)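 Wheat: 10 seeds per dish on filter paper with 5 mL test solution, 5 days in the dark at 25 °C, 10 replicates per concentration. Stock test solutions were 10^-3 or 10^-4 M in 10 mM MES, with lower levels made by dilution, all at pH 6.0. Parallel controls were run. Output is % difference from control.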
# Solanum lycopersicum [9] = test: Inhibition of germination of Solanum lycopersicum cv. Tres Cantos (tomato) at 0.1 mM or 1 mM after 5 days relative to untreated control; assay type: functional; outline: as §1
# Solanum lycopersicum [10] = test: Stimulation of root length of Solanum lycopersicum cv. Tres Cantos (tomato) at 0.1 mM or 1 mM after 5 days relative to untreated control; assay type: functional; outline: as §1
# Triticum aestivum [11] = test: Stimulation of germination of Triticum aestivum cv. Cortex (wheat) at 0.1 mM or 1 mM after 5 days relative to untreated control; assay type: functional; outline: as §2
# Lactuca sativa [12] = test: Inhibition of hypocotyl length of Lactuca sativa cv. Roman (lettuce) at 0.1 mM or 1 mM after 5 days relative to untreated control; assay type: functional; outline: as §1
# Lepidium sativum [13] = test: Inhibition of germination of Lepidium sativum at 0.1 mM or 1 mM after 5 days relative to untreated control; assay type: functional
# Lactuca sativa [14] = test: Stimulation of root length of Lactuca sativa cv. Roman (lettuce) at 0.1 mM or 1 mM after 5 days relative to untreated control; assay type: functional; outline: as §1
# Lactuca sativa [15] = test: Stimulation of hypocotyl length of Lactuca sativa cv. Roman (lettuce) at 0.1 mM or 1 mM after 5 days relative to untreated control; assay type: functional; outline: as §1
# Solanum lycopersicum [16] = test: Inhibition of hypocotyl length of Solanum lycopersicum cv. Tres Cantos (tomato) at 0.1 mM or 1 mM after 5 days relative to untreated control; assay type: functional; outline: as §1
# Solanum lycopersicum [17] = test: Inhibition of root length of Solanum lycopersicum cv. Tres Cantos (tomato) at 0.1 mM or 1 mM after 5 days relative to untreated control; assay type: functional; outline: as §1
# Lepidium sativum [18] = test: Inhibition of hypocotyl length of Lepidium sativum at 0.1 mM or 1 mM after 4 days relative to untreated control
# Lepidium sativum [19] = test: Inhibition of germination of Lepidium sativum at 0.1 mM or 1 mM after 4 days relative to untreated control; set-up: scale not given: the % may be the effect or the level left
# Allium cepa [20] = test: Inhibition of germination of Allium cepa cv. Valenciana (onion) at 0.1 mM or 1 mM after 5 days relative to untreated control; assay type: functional
# Triticum aestivum [21] = test: Inhibition of hypocotyl length of Triticum aestivum cv. Cortex (wheat) at 0.1 mM or 1 mM after 5 days relative to untreated control; assay type: functional; outline: as §2
# Lactuca sativa [22] = test: Inhibition of root length of Lactuca sativa cv. Roman (lettuce) at 0.1 mM or 1 mM after 5 days relative to untreated control; assay type: functional; outline: as §1
# Triticum aestivum [23] = test: Inhibition of root length of Triticum aestivum cv. Cortex (wheat) at 0.1 mM or 1 mM after 5 days relative to untreated control; assay type: functional; outline: as §2
# Triticum aestivum [24] = test: Inhibition of germination of Triticum aestivum cv. Cortex (wheat) at 0.1 mM or 1 mM after 5 days relative to untreated control; assay type: functional; outline: as §2
# Solanum lycopersicum [25] = test: Stimulation of germination of Solanum lycopersicum cv. Tres Cantos (tomato) at 0.1 mM or 1 mM after 5 days relative to untreated control; assay type: functional; outline: as §1
# Lepidium sativum [26] = test: Stimulation of root length of Lepidium sativum at 0.1 mM or 1 mM after 5 days relative to untreated control; assay type: functional
# Lepidium sativum [27] = test: Inhibition of root length of Lepidium sativum at 0.1 mM or 1 mM after 4 days relative to untreated control
# Solanum lycopersicum [28] = test: Stimulation of hypocotyl length of Solanum lycopersicum cv. Tres Cantos (tomato) at 0.1 mM or 1 mM after 5 days relative to untreated control; assay type: functional; outline: as §1
# Allium cepa [29] = test: Stimulation of germination of Allium cepa cv. Valenciana (onion) at 0.1 mM or 1 mM after 5 days relative to untreated control; assay type: functional
# Triticum aestivum [30] = test: Stimulation of hypocotyl length of Triticum aestivum cv. Cortex (wheat) at 0.1 mM or 1 mM after 5 days relative to untreated control; assay type: functional; outline: as §2
# Allium cepa [31] = test: Stimulation of root length of Allium cepa cv. Valenciana (onion) at 0.1 mM or 1 mM after 7 days relative to untreated control
# Lepidium sativum [32] = test: Inhibition of germination of Lepidium sativum at 0.1 mM or 1 mM after 4 days relative to untreated control
# Allium cepa [33] = test: Inhibition of hypocotyl length of Allium cepa cv. Valenciana (onion) at 0.1 mM or 1 mM after 7 days relative to untreated control
# Allium cepa [34] = test: Stimulation of germination of Allium cepa cv. Valenciana (onion) at 0.1 mM or 1 mM after 7 days relative to untreated control
# Allium cepa [35] = test: Stimulation of hypocotyl length of Allium cepa cv. Valenciana (onion) at 0.1 mM or 1 mM after 7 days relative to untreated control
SMILES,Activity (Lepidium sativum [3]),Activity (Lactuca sativa [5]),Activity (Triticum aestivum [8]),inhibition (Solanum lycopersicum [9]),Activity (Solanum lycopersicum [10]),Activity (Triticum aestivum [11]),inhibition (INH) (Lactuca sativa [12]),Activity (Lactuca sativa [14]),Activity (Lactuca sativa [15]),inhibition (INH) (Solanum lycopersicum [16]),inhibition (Allium cepa [20]),inhibition (INH) (Triticum aestivum [21]),inhibition (INH) (Lactuca sativa [22]),inhibition (INH) (Triticum aestivum [23]),inhibition (Triticum aestivum [24]),Activity (Solanum lycopersicum [25]),Activity (Lepidium sativum [26]),inhibition (INH) (Lepidium sativum [27]),Activity (Solanum lycopersicum [28]),Activity (Triticum aestivum [30]),further results
C=C1C(=O)O[C@H]2[C@H]1CCC(=C)[C@@H]1C[C@@H](O)C(=C)[C@@]12O [5ALPHA-HYDROXYISOZALUZANIN C],>40%,20%,>40%,inactive,>40%,inactive,20%,<20%,20%,>40%,inactive,20%,<20%,>40%,inactive,inactive,>40%,>40%,>40%,20%,inhibition (INH) (Lactuca sativa [1]): 20%; inhibition (INH) (Allium cepa [2]): >40%; Activity (Allium cepa [4]): >40%; Activity (Allium cepa [6]): >40%; inhibition (INH) (Allium cepa [7]): >40%; inhibition (INH) (Lepidium sativum [13]): >40%; inhibition (INH) (Solanum lycopersicum [17]): >40%; inhibition (INH) (Lepidium sativum [18]): >40%; Activity (Lepidium sativum [19]): >40%; Activity (Allium cepa [29]): inactive
CC(=O)O[C@H]1CC(C)=C2C(=O)C=C(C)[C@@H]2[C@H]2OC(=O)[C@H](C)[C@H]21 [8ALPHA-ACETOXYACHILLIN],inactive,inactive,inactive,inactive,inactive,20%,<20%,<20%,<20%,<20%,inactive,<20%,<20%,,,inactive,inactive,,<20%,<20%,inhibition (Lactuca sativa [1]): inactive; inhibition (Allium cepa [2]): inactive; Activity (Allium cepa [31]): inactive; inhibition (Solanum lycopersicum [17]): inactive; Activity (Lepidium sativum [32]): inactive; inhibition (Lepidium sativum [32]): inactive; inhibition (Lepidium sativum [18]): inactive; inhibition (Triticum aestivum [23]): inactive; inhibition (INH) (Triticum aestivum [24]): 20%; inhibition (Lepidium sativum [27]): inactive; inhibition (Allium cepa [33]): inactive; Activity (Allium cepa [34]): inactive; Activity (Allium cepa [35]): inactive
C=C1C(=O)O[C@H]2[C@H]1CCC(=C)[C@]1(O)C[C@@H](O)C(=C)[C@]21O,inactive,inactive,<20%,,inactive,inactive,20%,<20%,20%,,inactive,<20%,<20%,<20%,inactive,<20%,<20%,<20%,inactive,<20%,inhibition (Lactuca sativa [1]): inactive; inhibition (Allium cepa [2]): inactive; Activity (Allium cepa [31]): inactive; inhibition (INH) (Solanum lycopersicum [9]): <20%; inhibition (Solanum lycopersicum [16]): inactive; inhibition (Solanum lycopersicum [17]): inactive; Activity (Lepidium sativum [32]): inactive; inhibition (Lepidium sativum [32]): inactive; inhibition (Lepidium sativum [18]): inactive; inhibition (Allium cepa [33]): inactive; Activity (Allium cepa [34]): inactive; Activity (Allium cepa [35]): inactive
